Assay results published in ChEMBL document CHEMBL1127337, “1-((7,7-Dimethyl-2(S)-(2(S)-amino-4-(methylsulfonyl)butyramido)bicyclo [2.2.1]-heptan-1(S)-yl)methyl)sulfonyl)-4-(2-methylphenyl)piperaz ine (L-368,899): an orally bioavailable, non-peptide oxytocin antagonist with potential utility for managing preterm labor” (J Med Chem, 1994).
pIC50: −log10 of the molar value. The source made the active and inactive calls. The rule behind the calls is not given here.

Legend:
Oxytocin receptor [1] = molecular target: T1, Oxytocin receptor (Rattus norvegicus, UniProt P70536); experiment: Displacement of [3H]OT from binding to oxytocin receptor of rat uterus
T1 sequence (P70536 whole entry): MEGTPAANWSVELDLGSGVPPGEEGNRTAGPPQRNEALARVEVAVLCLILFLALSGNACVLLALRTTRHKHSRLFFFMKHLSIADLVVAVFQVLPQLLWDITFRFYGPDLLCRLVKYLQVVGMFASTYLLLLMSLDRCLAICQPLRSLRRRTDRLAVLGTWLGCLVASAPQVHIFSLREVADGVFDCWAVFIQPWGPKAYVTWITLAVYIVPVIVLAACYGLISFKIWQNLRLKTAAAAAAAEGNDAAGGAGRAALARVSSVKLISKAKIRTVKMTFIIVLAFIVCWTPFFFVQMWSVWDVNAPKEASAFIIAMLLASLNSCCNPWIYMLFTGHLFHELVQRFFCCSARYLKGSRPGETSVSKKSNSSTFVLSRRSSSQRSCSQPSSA
Procedure, shortened: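 Competition binding against [3H]OT on uterine tissue from pregnant rats (day 22-23 of gestation) or DES-pretreated rats. IC50 is the molar concentration giving 50% displacement of radioligand.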

Vasopressin V2 receptor = Vasopressin V2 receptor (Rattus norvegicus, UniProt Q00788); experiment: Displacement of [3H]-AVP from binding to Vasopressin receptor V2 of rat kidney
Chain of Vasopressin V2 receptor (Q00788 whole entry): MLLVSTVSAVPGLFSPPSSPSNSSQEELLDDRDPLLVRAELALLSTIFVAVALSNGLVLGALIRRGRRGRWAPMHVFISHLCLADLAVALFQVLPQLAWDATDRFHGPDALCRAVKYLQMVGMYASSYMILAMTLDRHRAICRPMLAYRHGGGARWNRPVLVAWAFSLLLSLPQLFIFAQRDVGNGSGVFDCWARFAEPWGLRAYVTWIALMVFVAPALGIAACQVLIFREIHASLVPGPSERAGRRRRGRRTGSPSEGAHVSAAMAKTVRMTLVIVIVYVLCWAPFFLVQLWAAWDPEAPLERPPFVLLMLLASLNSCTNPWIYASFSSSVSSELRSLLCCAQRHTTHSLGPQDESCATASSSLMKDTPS
Procedure, shortened: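 [3H]AVP competition binding on kidney medulla from male rats (V2 site). IC50 is the molar concentration displacing 50% of radioligand.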

Vasopressin V1a receptor = Vasopressin V1a receptor (Rattus norvegicus, UniProt P30560); experiment: Displacement of [3H]AVP from binding to arginine vasopressin 1a (V1a) […] of rat liver
Chain of Vasopressin V1a receptor (P30560 whole entry): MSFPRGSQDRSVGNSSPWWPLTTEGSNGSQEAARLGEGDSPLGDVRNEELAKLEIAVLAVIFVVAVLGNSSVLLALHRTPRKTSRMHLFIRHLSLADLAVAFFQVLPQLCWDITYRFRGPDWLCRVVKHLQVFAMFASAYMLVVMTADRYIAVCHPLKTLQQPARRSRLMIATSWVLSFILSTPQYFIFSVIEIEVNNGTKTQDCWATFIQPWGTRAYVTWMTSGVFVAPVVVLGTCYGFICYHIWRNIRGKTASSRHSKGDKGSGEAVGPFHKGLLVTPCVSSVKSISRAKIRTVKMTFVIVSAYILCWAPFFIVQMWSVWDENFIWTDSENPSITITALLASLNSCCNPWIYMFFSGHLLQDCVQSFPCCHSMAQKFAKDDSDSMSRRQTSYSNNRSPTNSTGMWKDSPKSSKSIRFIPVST
Procedure, shortened: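 Competition binding against [3H]AVP on liver from male rats (V1a site). IC50 is the molar concentration giving 50% radioligand displacement.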

Rattus norvegicus [2] = experiment: AD50 value which refers to the dose given intravenously (iv) that reduces by 50% the contractile response of the in situ rat uterus to exogenous OT was determined for the compound in vivo; type: functional
Procedure, shortened: (§1)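 Anesthetized DES-pretreated rats set up for isometric recording of in situ uterine contraction; OT 1 µg/kg iv every 35 min, third response taken as 100%. Antagonist infused iv over 10 min in saline, saline with 2% DMSO, or 15% DMSO plus 15% emulphor. AD50 is the dose cutting the response to the fourth OT injection by 50% relative to vehicle-treated rats.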

Rattus norvegicus [3] = experiment: In vivo dose given intraduodenally (id) that reduces by 50% the contractile response of the in situ rat uterus to exogenous OT; NA=Inactive at 1.0; type: functional, organism-based
Procedure, shortened: (§2)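 Uterine contraction recorded isometrically in situ in anesthetized DES-pretreated rats; OT 1 µg/kg iv at 35-min intervals, third response set as 100%. Antagonist injected intraduodenally as a suspension in saline with 1% methocel. AD50 is the dose lowering the response to the fourth OT injection by 50% against the vehicle group.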

[4] = Aqueous solubilities were determined by dissolving an crystalline hemisulfate and […] salts, respectively in water and adding acetate to pH 5.0, concentrations are expressed in free base equivalents; type: ADME; conditions: water adjusted with acetate, read-out: S
Procedure, shortened: (§3)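 Crystalline hemisulfate or dihydrochloride salt dissolved in water, then acetate added to pH 5.0 to measure aqueous solubility.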

[5] = Aqueous solubilities were determined by dissolving an crystalline hemisulfate and […] salts, respectively in water and adding acetate to pH 5.0, concentrations are expressed in free base equivalents.; type: ADME; conditions: water adjusted with acetate, read-out: S; procedure, shortened: as §3
Rattus norvegicus [6] = experiment: In vivo dose given intraduodenally (id) that reduces by 50% the contractile response of the in situ rat uterus to exogenous OT; NA=Inactive at 3.0 mg/Kg; type: functional, organism-based; procedure, shortened: as §2
Rattus norvegicus [7] = experiment: In vivo dose given intravenously (iv) that reduces by 50% the contractile response of the in situ rat uterus to exogenous OT; type: functional; procedure, shortened: as §1
Rattus norvegicus [8] = experiment: In vivo dose given intraduodenally (id) that reduces by 50% the contractile response of the in situ rat uterus to exogenous OT; ca.20; type: functional; procedure, shortened: as §2
Rattus norvegicus [9] = experiment: in vivo dose given intravenously (iv) that reduces by 50% the contractile response of the in situ rat uterus to exogenous OT; type: functional; procedure, shortened: as §1
Rattus norvegicus [10] = experiment: In vivo dose given intraduodenally (id) that reduces by 50% the contractile response of the in situ rat uterus to exogenous OT; type: functional; procedure, shortened: as §2
Rattus norvegicus [11] = experiment: In vivo dose given intraduodenally (id) that reduces by 50% the contractile response of the in situ rat uterus to exogenous OT; ca.2; type: functional; procedure, shortened: as §2
Oxytocin receptor [12] = molecular target: T1, Oxytocin receptor; experiment: In vitro antagonism of OT-induced uterine contractions, against rat uterus by measuring pA2 value which refers to the negative logarithm of the molar concentration; type: functional, tissue-based; conditions: read-out: pA2 (converted)
Procedure, shortened: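 Uteri isolated from diethylstilbestrol-pretreated rats; contractions evoked by oxytocin. pA2 = negative log of molar antagonist concentration giving a 2-fold rightward shift of the oxytocin dose-response curve (dose ratio 2), derived by Schild analysis.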

Oxytocin receptor [13] = molecular target: T1, Oxytocin receptor; experiment: In vitro antagonism of OT-induced uterine contractions, against rat uterus by measuring pA2 value; type: functional, tissue-based; conditions: read-out: pA2 (converted)
Procedure, shortened: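 Uteri isolated from DES-pretreated rats and contracted with OT. pA2 is the negative log molar antagonist concentration giving a 2-fold rightward shift of the OT dose-response curve (dose ratio 2), derived from Schild plots.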

| Compound | pIC50 (Oxytocin receptor [1]) | pIC50 (Vasopressin V2 receptor) | pIC50 (Vasopressin V1a receptor) | AD50 (Rattus norvegicus [2]) [mg/kg] | AD50 (Rattus norvegicus [3]) | solubility [4] [µg/mL] | solubility [5] [µg/mL] | AD50 (Rattus norvegicus [6]) | AD50 (Rattus norvegicus [7]) [mg/kg] | AD50 (Rattus norvegicus [8]) [mg/kg] | AD50 (Rattus norvegicus [9]) [mg/kg] | AD50 (Rattus norvegicus [10]) [mg/kg] | AD50 (Rattus norvegicus [11]) [mg/kg] | Kb (Oxytocin receptor [12]) [nM] | Kb (Oxytocin receptor [13]) [nM] |
| --- | --- | --- | --- | --- | --- | --- | --- | --- | --- | --- | --- | --- | --- | --- | --- |
| Cc1ccccc1N1CCN(S(=O)(=O)C[C@]23CCC(C[C@@H]2NC(=O)[C@H](CCS(C)(=O)=O)NC2CCCCC2)C3(C)C)CC1 | 7.82 | 6.64 | 6.22 |  |  |  |  |  |  |  |  |  |  |  |  |
| Cc1ccccc1N1CCN(S(=O)(=O)C[C@]23CCC(C[C@@H]2NC(=O)[C@H](CCS(C)(=O)=O)NC2CCS(=O)(=O)CC2)C3(C)C)CC1 | 8.85 | 6.80 | 6.36 | 0.031 | inactive | < 300 |  |  |  |  |  |  |  |  |  |
| Cc1ccccc1N1CCN(S(=O)(=O)C[C@]23CCC(C[C@@H]2NC(=O)[C@H](CCS(C)(=O)=O)N(CCO)CCO)C3(C)C)CC1 | 8.55 | 6.62 | 6.19 |  |  |  | 190 | inactive | 0.087 |  |  |  |  |  |  |
| CCN(CC)[C@@H](CCS(C)(=O)=O)C(=O)N[C@H]1CC2CC[C@]1(CS(=O)(=O)N1CCN(c3ccccc3C)CC1)C2(C)C | 7.74 | 6.51 | 5.89 |  |  | 230 |  |  |  |  |  |  |  |  |  |
| CC1(C)C2CC[C@@]1(CS(=O)(=O)N1CCC3(CCc4ccccc43)CC1)[C@@H](NC(=O)[C@@H](N)CCS(C)(=O)=O)C2 | 7.92 | 5.62 | 6.05 |  |  |  | 1500 |  |  | 20 | 0.84 |  |  |  |  |
| Cc1ccccc1N1CCN(S(=O)(=O)C[C@]23CCC(C[C@@H]2NC(=O)[C@H](CCS(C)(=O)=O)NC2CCOCC2)C3(C)C)CC1 | 8.62 | 6.57 | 6.17 |  |  | 360 |  |  | 0.045 |  |  | 1.4 |  |  |  |
| CC1(C)C2CC[C@@]1(CS(=O)(=O)N1CCC3(CCc4ccccc43)CC1)[C@@H](NC(=O)[C@@H](N)CCC(N)=O)C2 | 7.92 | 5.29 | 5.64 |  |  |  |  |  |  |  |  | >30 | 2 |  |  |
| Cc1ccccc1N1CCN(S(=O)(=O)C[C@]23CCC(C[C@@H]2NC(=O)[C@H](CCS(C)(=O)=O)NC2CCNCC2)C3(C)C)CC1 | 8.89 | 6.89 | 6.66 |  | inactive | 3000 |  |  | 0.021 |  |  |  |  |  |  |
| Cc1ccccc1N1CCN(S(=O)(=O)C[C@]23CCC(C[C@@H]2NC(=O)[C@@H](N)CCS(C)(=O)=O)C3(C)C)CC1 | 8.05 | 6.24 | 6.43 |  |  | 3700 |  |  | 0.35 |  |  | 7 |  | 1.26 |  |
| CN[C@@H](CCS(C)(=O)=O)C(=O)N[C@H]1CC2CC[C@]1(CS(=O)(=O)N1CCN(c3ccccc3C)CC1)C2(C)C | 8.04 | 6.46 | 6.49 |  |  |  |  |  |  |  |  |  |  |  |  |
| Cc1ccccc1N1CCN(S(=O)(=O)C[C@]23CCC(C[C@@H]2NC(=O)[C@H](CCS(C)(=O)=O)N(C)C)C3(C)C)CC1 | 8.31 | 6.54 | 6.44 |  |  | 3100 |  |  | 0.13 |  |  | 2.6 |  |  | 1 |
